From ChEMBL document CHEMBL1649117, “GRL-02031, a novel nonpeptidic protease inhibitor (PI) containing a stereochemically defined fused cyclopentanyltetrahydrofuran potent against multi-PI-resistant human immunodeficiency virus type 1 in vitro” (Antimicrob Agents Chemother, 2009)

Tests used:
[1] = test system: Human immunodeficiency virus 1; assay: Ratio of EC50 for amprenavir to compound against HIV1 NL4-3 harboring L10F/M46I/I47V/V82I/I85V mutation in protease encoding region infected in human […] cells; assay type: functional
[2] = test system: Human immunodeficiency virus 1; assay: Ratio of EC50 for amprenavir to compound against HIV1 NL4-3 harboring M46I/I47V mutation in protease encoding region infected in human […] cells; assay type: functional
[3] = test system: Human immunodeficiency virus 1; assay: Ratio of EC50 for amprenavir to compound against HIV1 NL4-3 harboring I50V mutation in protease encoding region infected in human […] cells; assay type: functional
[4] = test system: Human immunodeficiency virus 1; assay: Ratio of EC50 for ritonavir to compound against HIV1 NL4-3 harboring L10F/I47V/V82I/I85V mutation in protease encoding region infected in human […] cells; assay type: functional
[5] = test system: Human immunodeficiency virus 1; assay: Antiviral activity against HIV1 NL4-3 harboring D30N mutation in protease encoding region infected in human […] cells assessed as inhibition of p24 Gag protein production by ELISA; assay type: functional, organism-based; settings: Human immunodeficiency virus 1, NL4-3
How it was run: (§1)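 Protease PCR fragments (ApaI/SmaI) were cloned into pHIV-1NLSma, and virions were harvested from transfected 293T cells over 48 h. MT-4 target cells (10^5/ml) were infected with 100 TCID50s, with or without drug, at 37°C. Day-7 supernatant p24 Gag was read by chemiluminescent enzyme immunoassay.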

[6] = test system: Human immunodeficiency virus 1; assay: Ratio of EC50 for ritonavir to compound against HIV1 NL4-3 harboring V82I mutation in protease encoding region infected in human […] cells; assay type: functional
[7] = test system: Human immunodeficiency virus 1; assay: Ratio of EC50 for HIV1 NL4-3 harboring I84V mutation in protease encoding region infected in human […] cells to EC50 for HIV1 NL4-3 infected in human MT4 cells; assay type: functional
[8] = test system: Human immunodeficiency virus 1; assay: Antiviral activity against HIV1 NL4-3 harboring L90M mutation in protease encoding region infected in human […] cells assessed as inhibition of p24 Gag protein production by ELISA; assay type: functional, organism-based; settings: Human immunodeficiency virus 1, NL4-3; how it was run: as §1
[9] = test system: Human immunodeficiency virus 1; assay: Antiviral activity against HIV1 NL4-3 harboring Q58E mutation in protease encoding region infected in human […] cells assessed as inhibition of p24 Gag protein production by ELISA; assay type: functional, organism-based; settings: Human immunodeficiency virus 1, NL4-3; how it was run: as §1
[10] = test system: Human immunodeficiency virus 1; assay: Ratio of EC50 for amprenavir to compound against HIV1 NL4-3 harboring Q58E mutation in protease encoding region infected in human […] cells; assay type: functional
[11] = test system: Human immunodeficiency virus 1; assay: Antiviral activity against HIV1 JRFL infected in human PHA-PBM cells after 7 days by MTT assay; assay type: functional, organism-based; settings: Human immunodeficiency virus 1, JRFL, PBMC, 168 h
[12] = test system: Human immunodeficiency virus 1; assay: Antiviral activity against HIV1 NL4-3 harboring I84V/I85V mutation in protease encoding region infected in human […] cells assessed as inhibition of p24 Gag protein production by ELISA; assay type: functional, organism-based; settings: Human immunodeficiency virus 1, NL4-3; how it was run: as §1
[13] = test system: Human immunodeficiency virus 1; assay: Ratio of EC50 for HIV1 NL4-3 harboring Q58E mutation in protease encoding region infected in human […] cells to EC50 for HIV1 NL4-3 infected in human MT4 cells; assay type: functional
[14] = test system: Human immunodeficiency virus 1; assay: Ratio of EC50 for HIV1 NL4-3 harboring L33F mutation in protease encoding region infected in human […] cells to EC50 for HIV1 NL4-3 infected in human MT4 cells; assay type: functional
[15] = test system: Human immunodeficiency virus 1; assay: Ratio of EC50 for ritonavir to compound against HIV1 NL4-3 harboring L33F mutation in protease encoding region infected in human […] cells; assay type: functional
[16] = test system: Human immunodeficiency virus 1; assay: Ratio of EC50 for HIV1 NL4-3 harboring D30N mutation in protease encoding region infected in human […] cells to EC50 for HIV1 NL4-3 infected in human MT4 cells; assay type: functional
[17] = test system: Human immunodeficiency virus 1; assay: Ratio of EC50 for amprenavir to compound against HIV1 NL4-3 harboring L10F mutation in protease encoding region infected in human […] cells; assay type: functional
[18] = test system: Human immunodeficiency virus 1; assay: Ratio of EC50 for nelfinavir to compound against HIV1 NL4-3 harboring D30N mutation in protease encoding region infected in human […] cells; assay type: functional
[19] = test system: Human immunodeficiency virus 2; assay: Antiviral activity against HIV2 ROD infected in human MT2 cells after 7 days by MTT assay; assay type: functional, organism-based; settings: Human immunodeficiency virus 2, ISOLATE ROD, MT2, 168 h
[20] = test system: Human immunodeficiency virus 1; assay: Antiviral activity against HIV1 subtype A 92UG037 infected in human PHA-PBM cells after 7 days by MTT assay; assay type: functional, organism-based; settings: Human immunodeficiency virus 1, subtype A 92UG037, PBMC, 168 h
[21] = test system: Human immunodeficiency virus 1; assay: Antiviral activity against HIV1 NL4-3 harboring L33F mutation in protease encoding region infected in human […] cells assessed as inhibition of p24 Gag protein production by ELISA; assay type: functional, organism-based; settings: Human immunodeficiency virus 1, NL4-3; how it was run: as §1
[22] = test system: Human immunodeficiency virus 1; assay: Ratio of EC50 for saquinavir to compound against HIV1 NL4-3 harboring G48V mutation in protease encoding region infected in human […] cells; assay type: functional
[23] = test system: Human immunodeficiency virus 1; assay: Antiviral activity against HIV1 NL4-3 harboring I84V mutation in protease encoding region infected in human […] cells assessed as inhibition of p24 Gag protein production by ELISA; assay type: functional, organism-based; settings: Human immunodeficiency virus 1, NL4-3; how it was run: as §1
[24] = test system: Human immunodeficiency virus 1; assay: Ratio of EC50 for HIV1 NL4-3 harboring L10F mutation in protease encoding region infected in human […] cells to EC50 for HIV1 NL4-3 infected in human MT4 cells; assay type: functional
[25] = test system: Human immunodeficiency virus 1; assay: Antiviral activity against HIV1 Ba-L infected in human PHA-PBM cells after 7 days by MTT assay; assay type: functional, organism-based; settings: Human immunodeficiency virus 1, Ba-L, PBMC, 168 h
[26] = test system: Human immunodeficiency virus 1; assay: Antiviral activity against HIV1 NL4-3 harboring I47V mutation in protease encoding region infected in human […] cells assessed as inhibition of p24 Gag protein production by ELISA; assay type: functional, organism-based; settings: Human immunodeficiency virus 1, NL4-3; how it was run: as §1
[27] = test system: Human immunodeficiency virus 1; assay: Ratio of EC50 for HIV1 NL4-3 harboring L10F/I47V/V82I/I85V mutation in protease encoding region infected in human […] cells to EC50 for HIV1 NL4-3 infected in human MT4 cells; assay type: functional
[28] = test system: Human immunodeficiency virus 1; assay: Ratio of EC50 for HIV1 NL4-3 harboring L10F/M46I/I47V/V82I/I85V mutation in protease encoding region infected in human […] cells to EC50 for HIV1 NL4-3 infected in human MT4 cells; assay type: functional
[29] = test system: Human immunodeficiency virus 1; assay: Antiviral activity against HIV1 NL4-3 harboring I85V mutation in protease encoding region infected in human […] cells assessed as inhibition of p24 Gag protein production by ELISA; assay type: functional, organism-based; settings: Human immunodeficiency virus 1, NL4-3; how it was run: as §1
[30] = test system: Human immunodeficiency virus 1; assay: Antiviral activity against HIV1 subtype E 92TH019 infected in human PHA-PBM cells after 7 days by MTT assay; assay type: functional, organism-based; settings: Human immunodeficiency virus 1, subtype E 92TH019, PBMC, 168 h
[31] = test system: Human immunodeficiency virus 1; assay: Ratio of EC50 for HIV1 NL4-3 harboring V82I/I85V mutation in protease encoding region infected in human […] cells to EC50 for HIV1 NL4-3 infected in human MT4 cells; assay type: functional
[32] = test system: Human immunodeficiency virus 1; assay: Ratio of EC50 for HIV1 NL4-3 harboring L90M mutation in protease encoding region infected in human […] cells to EC50 for HIV1 NL4-3 infected in human MT4 cells; assay type: functional
[33] = test system: Human immunodeficiency virus 1; assay: Ratio of EC50 for HIV1 NL4-3 harboring M46I mutation in protease encoding region infected in human […] cells to EC50 for HIV1 NL4-3 infected in human MT4 cells; assay type: functional

For `COc1ccc(S(=O)(=O)N(C[C@@H]2CCC(=O)N2)C[C@@H](O)[C@H](Cc2ccccc2)NC(=O)O[C@@H]2C[C@@H]3CCO[C@@H]3C2)cc1`, the “Ratio EC50” value [1] was 10, the “Ratio EC50” value [2] was 1.3 and the “Ratio EC50” value [3] was 1.2. For the same compound, the “Ratio EC50” value [4] was 1.9, the EC50 [5] was 20 nM and the “Ratio EC50” value [6] was 1.5. The “Ratio EC50” value [7] was 1.3, the EC50 [8] was 32 nM and the EC50 [9] was 33 nM. For the same compound, the “Ratio EC50” value [10] was 1, the EC50 [11] was 15 nM and the EC50 [12] was 97 nM. The “Ratio EC50” value [13] was 1.4, the “Ratio EC50” value [14] was 1.2 and the “Ratio EC50” value [15] was 1. For the same compound, the “Ratio EC50” value [16] was 0.9, the “Ratio EC50” value [17] was 1.4 and the “Ratio EC50” value [18] was 5.6. It also gave an EC50 [19] of 600 nM, an EC50 [20] of 15 nM and an EC50 [21] of 28 nM. The “Ratio EC50” value [22] was 5.1, the EC50 [23] was 30 nM and the “Ratio EC50” value [24] was 1.6. The EC50 [25] was 15 nM, the EC50 [26] was 37 nM and the “Ratio EC50” value [27] was 18.7. For the same compound, the “Ratio EC50” value [28] was >43, the EC50 [29] was 24 nM and the EC50 [30] was 15 nM. For the same compound, the “Ratio EC50” value [31] was 1.5, the “Ratio EC50” value [32] was 1.4 and the “Ratio EC50” value [33] was 1.2.
